# Results from ChEMBL document CHEMBL1240522, “Effect of goniothalamin on the development of Ehrlich solid tumor in mice” (Bioorg Med Chem, 2010).
# Activity calls are given as the source filed them. The rule behind the calls is not given here.
# Legend:
# UACC-62 = test: Cytotoxicity against human UACC62 cells after 48 hrs by sulforhodamine B assay; type: functional; settings: UACC-62, 48 h
# Summary of the method: (§1)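 Cells grown in RPMI 1640 with 5% FBS at 37 °C, 5% CO2, with penicillin/streptomycin. Treated for 48 h with compound in DMSO/RPMI at […]. Fixed with 50% trichloroacetic acid, protein stained with sulforhodamine B and read at 540 nm. TGI (total growth inhibition) obtained by non-linear regression of the concentration–response curves.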
# MCF7 = test: Cytotoxicity against human MCF7 cells after 48 hrs by sulforhodamine B assay; type: functional; settings: MCF7, 48 h; summary of the method: as §1
# [1] = Cytotoxicity against human NCI-ADR-RES cells after 48 hrs by sulforhodamine B assay; type: functional; summary of the method: as §1
# 786-0 = test: Cytotoxicity against human 786-0 cells after 48 hrs by sulforhodamine B assay; type: functional; settings: 786-0, 48 h; summary of the method: as §1
# NCI-H460 = test: Cytotoxicity against human NCI-H460 cells after 48 hrs by sulforhodamine B assay; type: functional; settings: NCI-H460, 48 h; summary of the method: as §1
# [2] = Cytotoxicity against human PCO3 cells after 48 hrs by sulforhodamine B assay; type: functional; settings: PCO3, 48 h; summary of the method: as §1
# OVCAR-3 = test: Cytotoxicity against human OVCAR-3 cells after 48 hrs by sulforhodamine B assay; type: functional; settings: OVCAR-3, 48 h; summary of the method: as §1
# HT-29 = test: Cytotoxicity against human HT-29 cells after 48 hrs by sulforhodamine B assay; type: functional; settings: HT-29, 48 h; summary of the method: as §1
# U-251 = test: Cytotoxicity against human U251 cells after 48 hrs by sulforhodamine B assay; type: functional; settings: U-251, 48 h; summary of the method: as §1
# Mus musculus [3] = test: Acute toxicity in BALB/C mouse assessed as mortality at up to 300 mg/kg, ip after 4 hrs; type: organism-based; set-up: dose 300 mg/kg, route intraperitoneal; settings: in vivo
# Summary of the method: (§2)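 Balb/C mice (20–35 g) dosed intraperitoneally at 50, 100 and 300 mg/kg. Observed for 4 h, then daily for 14 days, for body weight loss, locomotion, behaviour (agitation, lethargy), respiration, salivation, tearing eyes, cyanosis and mortality.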
# Mus musculus [4] = test: Acute toxicity in BALB/C mouse assessed as mortality at up to 300 mg/kg, ip after 15 days; type: organism-based; set-up: dose 300 mg/kg, route intraperitoneal; settings: in vivo, 360 h; summary of the method: as §2
# [5] = Antitumor activity against mouse EAC cells xenografted in BALB/C mouse assessed as inhibition of increase in tumor volume at 50 mg/kg, ip administered every 3 days measured on day 10 relative to control; type: functional; settings: Ehrlich, route intraperitoneal
# Summary of the method: (§3)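 Ehrlich cells kept as ascites by weekly ip passage of 5 × 10^5 cells in mice. Balb/C mice (n = 8/group) inoculated with 2.5 × 10^6 cells into the right hind footpad. Dosed ip every third day from day 3, vehicle 0.9% saline. Tumour volume taken as plethysmometer paw volume minus basal, every third day to day 15. Reported as % inhibition vs vehicle ± SD; ANOVA.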
# [6] = Antitumor activity against mouse EAC cells xenografted in BALB/C mouse assessed as inhibition of increase in tumor volume at 50 mg/kg, ip administered every 3 days measured on day 15 relative to control; type: functional; settings: Ehrlich, route intraperitoneal; summary of the method: as §3
# [7] = Antitumor activity against mouse EAC cells xenografted in BALB/C mouse assessed as reduction of tumor weight at 50 mg/kg, ip administered every 3 days measured on day 15 relative to control; type: functional; settings: Ehrlich, route intraperitoneal
# Summary of the method: (§4)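 Ehrlich footpad tumour model in Balb/C mice (n = 8/group, 2.5 × 10^6 cells) with ip dosing every third day from day 3 in 0.9% saline. Mice sacrificed on day 15 and both hind paws weighed. Relative tumour weight = (tumour paw − healthy paw weight)/body weight. Reported as % inhibition vs vehicle ± SD; ANOVA.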
# Mus musculus [8] = test: Acute toxicity in BALB/C mouse assessed as reduction of body weight at up to 50 mg/kg, ip after 15 days; type: organism-based; set-up: dose 50 mg/kg, route intraperitoneal; settings: in vivo, 360 h; summary of the method: as §2
# Mus musculus [9] = test: Antiinflammatory activity in BALB/C mouse assessed as inhibition of carrageenan-induced paw edema at 20 mg/kg, ip administered 30 mins before carrageenan challenge measured before 48 hrs by plethysmometer; type: functional, organism-based; set-up: dose 20 mg/kg
# Summary of the method: (§5)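 Balb/C mice, n = 8/group. Right hind paw basal volume measured by plethysmometer. Single ip dose in 0.9% saline vehicle, then carrageenan 2.5% injected intraplantar into the right hind footpad 30 min later. Edema taken as measured minus basal volume at 1.5, 3.0, 4.5, 6.0, 24, 48 and 72 h. Expressed as % inhibition vs vehicle ± standard deviation; ANOVA.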
# [10] = Antitumor activity against mouse EAC cells xenografted in BALB/C mouse assessed as reduction of tumor weight at 100 mg/kg, ip administered every 3 days measured on day 15 relative to control; type: functional; settings: Ehrlich, route intraperitoneal; summary of the method: as §4
# [11] = Antitumor activity against mouse EAC cells xenografted in BALB/C mouse assessed as inhibition of tumor growth at 30 mg/kg, ip administered every 3 days measured on day 7 relative to control; type: functional; settings: Ehrlich, route intraperitoneal; summary of the method: as §3
# [12] = Antitumor activity against mouse EAC cells xenografted in BALB/C mouse assessed as inhibition of tumor growth at 100 mg/kg, ip administered every 3 days measured on day 7 relative to control; type: functional; settings: Ehrlich, route intraperitoneal; summary of the method: as §3
# [13] = Antitumor activity against mouse EAC cells xenografted in BALB/C mouse assessed as inhibition of tumor growth at 300 mg/kg, ip administered every 3 days measured on day 7 relative to control; type: functional; settings: Ehrlich, route intraperitoneal; summary of the method: as §3
# [14] = Antitumor activity against mouse EAC cells xenografted in BALB/C mouse assessed as inhibition of tumor growth at 30 mg/kg, ip administered every 3 days measured on day 15 relative to control; type: functional; settings: Ehrlich, route intraperitoneal; summary of the method: as §3
# [15] = Antitumor activity against mouse EAC cells xenografted in BALB/C mouse assessed as inhibition of tumor growth at 100 mg/kg, ip administered every 3 days measured on day 15 relative to control; type: functional; settings: Ehrlich, route intraperitoneal; summary of the method: as §3
# [16] = Antitumor activity against mouse EAC cells xenografted in BALB/C mouse assessed as inhibition of tumor growth at 300 mg/kg, ip administered every 3 days measured on day 15 relative to control; type: functional; settings: Ehrlich, route intraperitoneal; summary of the method: as §3
# [17] = Antitumor activity against mouse EAC cells xenografted in BALB/C mouse assessed as reduction of tumor weight at 300 mg/kg, ip administered every 3 days measured on day 15 relative to control; type: functional; settings: Ehrlich, route intraperitoneal; summary of the method: as §4
# [18] = Antitumor activity against mouse EAC cells xenografted in BALB/C mouse assessed as reduction of tumor weight at 30 mg/kg, ip administered every 3 days measured on day 15 relative to control; type: functional; settings: Ehrlich, route intraperitoneal; summary of the method: as §4
# Mus musculus [19] = test: Acute toxicity in BALB/C mouse assessed as reduction of body weight at up to 300 mg/kg, ip after 15 days; type: organism-based; set-up: dose 300 mg/kg, route intraperitoneal; settings: in vivo, 360 h; summary of the method: as §2
# Mus musculus [20] = test: Antiinflammatory activity in BALB/C mouse assessed as inhibition of carrageenan-induced paw edema at 30 mg/kg, ip administered 30 mins before carrageenan challenge measured before 6 hrs by plethysmometer; type: functional, organism-based; set-up: dose 30 mg/kg; summary of the method: as §5
# Mus musculus [21] = test: Antiinflammatory activity in BALB/C mouse assessed as inhibition of carrageenan-induced paw edema at 100 mg/kg, ip administered 30 mins before carrageenan challenge measured after 3 to 4.5 hrs by plethysmometer; type: functional, organism-based; set-up: dose 100 mg/kg; summary of the method: as §5
# Mus musculus [22] = test: Antiinflammatory activity in BALB/C mouse assessed as inhibition of carrageenan-induced paw edema at 300 mg/kg, ip administered 30 mins before carrageenan challenge measured after 48 to 72 hrs by plethysmometer; type: functional, organism-based; set-up: dose 300 mg/kg; summary of the method: as §5
# Mus musculus [23] = test: Antiinflammatory activity in BALB/C mouse assessed as inhibition of carrageenan-induced paw edema at 100 mg/kg, ip administered 30 mins before carrageenan challenge measured before 6 hrs by plethysmometer; type: functional, organism-based; set-up: dose 100 mg/kg; summary of the method: as §5
# Mus musculus [24] = test: Antiinflammatory activity in BALB/C mouse assessed as inhibition of carrageenan-induced paw edema at 100 mg/kg, ip administered 30 mins before carrageenan challenge measured before 24 hrs by plethysmometer; type: functional, organism-based; set-up: dose 100 mg/kg; summary of the method: as §5
# Mus musculus [25] = test: Antiinflammatory activity in BALB/C mouse assessed as inhibition of carrageenan-induced paw edema at 100 mg/kg, ip administered 30 mins before carrageenan challenge measured before 72 hrs by plethysmometer; type: functional, organism-based; set-up: dose 100 mg/kg; summary of the method: as §5
# Mus musculus [26] = test: Antiinflammatory activity in BALB/C mouse assessed as inhibition of carrageenan-induced paw edema at 30 mg/kg, ip administered 30 mins before carrageenan challenge measured before 48 hrs by plethysmometer; type: functional, organism-based; set-up: dose 30 mg/kg; summary of the method: as §5
Compound,TGI (UACC-62) [µM],TGI (MCF7) [µM],TGI [1] [µM],TGI (786-0) [µM],TGI (NCI-H460) [µM],TGI [2] [µM],TGI (OVCAR-3) [µM],TGI (HT-29) [µM],TGI (U-251) [µM],Activity (Mus musculus [3]),Activity (Mus musculus [4]),inhibition (Mus musculus [9]),other results
O=C1C=CC[C@@H](/C=C/c2ccccc2)O1,76.4,77,11.5,28.7,44.1,24,> 100,57.6,24.1,Non-toxic,Non-toxic,,inhibition in vivo at 50 mg/kg [5]: 53.7%; inhibition in vivo at 50 mg/kg [6]: 48.7%; inhibition in vivo at 50 mg/kg [7]: 39.7%; Activity (Mus musculus [8]): Non-toxic
CN1C(C(=O)Nc2ccccn2)=C(O)c2ccccc2S1(=O)=O,,,,,,,,,,,,Active,
O=C1C=CCC(/C=C/c2ccccc2)O1 (racemic),23.2,22.7,6.38,22.4,36.4,18.2,18.8,29.2,18.2,Non-toxic,Non-toxic,Active,inhibition in vivo at 100 mg/kg [10]: 31.6%; inhibition in vivo at 30 mg/kg [11]: 50%; inhibition in vivo at 100 mg/kg [12]: 41.7%; inhibition in vivo at 300 mg/kg [13]: 35.7%; inhibition in vivo at 30 mg/kg [14]: 48.5%; inhibition in vivo at 100 mg/kg [15]: 40.9%; inhibition in vivo at 300 mg/kg [16]: 66.7%; inhibition in vivo at 300 mg/kg [17]: 41.8%; inhibition in vivo at 30 mg/kg [18]: 36.7%; Activity (Mus musculus [19]): Non-toxic; inhibition (Mus musculus [20]): inactive; inhibition (Mus musculus [21]): Active; inhibition (Mus musculus [22]): Active; inhibition (Mus musculus [23]): inactive; inhibition (Mus musculus [24]): Active; inhibition (Mus musculus [25]): Active; inhibition (Mus musculus [26]): Active
